From ChEMBL document CHEMBL3351265
Calls of active or inactive are those of the source. The rule behind the calls is not given here.

Tests used:
[1] = tested on: SUD4; assay: Antiproliferative activity against human SU-DHL4 cells after 7 days by CCK-8 assay; type: functional, cell-based
In short: (§1)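 DLBCL lines from ATCC grown in RPMI 1640 with 10% FBS and Pen/Strep; 1−2 × 10^4 cells per well seeded in serum-containing medium with compound, triplicate cultures; 7 days incubation; viability by CCK-8 absorbance at 450 nm (600 nm reference), expressed as percentage of absorbance relative to control cells.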

[2] = Reduction in EED protein expression in human Toledo cells after 72 hrs by Western blot analysis; type: functional, cell-based
In short: (§2)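 DB (mutant EZH2) or Toledo (wild-type EZH2) DLBCL cells treated with compound for 72 h; lysed in RIPA buffer; 30 μg total protein resolved by SDS-PAGE, blotted to PVDF, probed for EZH2, EED, SUZ12 or H3K27me3 with HRP secondary and chemiluminescent detection; total histone H3 as loading control; 10 μM EPZ005687 as reference inhibitor.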

[3] = molecular target: Polycomb protein EED (Homo sapiens) (UniProt O75530)
Sequence of Polycomb protein EED (Homo sapiens) (O75530 2-441 limits assumed): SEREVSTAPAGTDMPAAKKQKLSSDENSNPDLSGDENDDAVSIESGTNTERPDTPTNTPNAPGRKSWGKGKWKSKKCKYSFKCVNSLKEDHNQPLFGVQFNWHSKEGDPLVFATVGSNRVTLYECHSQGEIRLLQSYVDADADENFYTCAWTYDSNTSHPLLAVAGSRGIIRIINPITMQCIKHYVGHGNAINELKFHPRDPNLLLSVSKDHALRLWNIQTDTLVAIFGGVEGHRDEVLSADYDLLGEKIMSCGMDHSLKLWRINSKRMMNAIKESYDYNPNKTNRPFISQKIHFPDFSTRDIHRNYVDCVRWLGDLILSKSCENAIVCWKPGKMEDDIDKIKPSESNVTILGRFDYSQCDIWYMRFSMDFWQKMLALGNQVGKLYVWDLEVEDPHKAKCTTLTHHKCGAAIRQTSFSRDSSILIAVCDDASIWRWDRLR

[4] = tested on: DB; assay: Antiproliferative activity against human DB cells at 5 uM after 72 hrs by flow cytometry in presence of 5 uM EPZ005687
[5] = tested on: DB; assay: Antiproliferative activity against shRNA-treated human DB cells at 2.5 to 15 uM after 3 days by Alamar blue assay; type: functional, cell-based
In short: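 DB cells transduced with lentiviral pSICOR shRNA (mock, shEED or shEZH2); 5000 cells per well in serum-containing medium with compound, triplicate cultures; 3 days incubation; alamar blue added, plates incubated at 37 °C and read at 560 nm.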

[6] = tested on: DB; assay: Reduction in EZH2 protein expression in human DB cells after 72 hrs by Western blot analysis; type: functional, cell-based; in short: as §2
[7] = tested on: SUD4; assay: Antiproliferative activity against human SU-DHL4 cells after 7 days by CCK8 assay
[8] = tested on: Pfeiffer; assay: Antiproliferative activity against human Pfeiffer cells after 7 days by CCK8 assay
[9] = tested on: SU-DHL-6; assay: Antiproliferative activity against human SU-DHL6 cells after 7 days by CCK-8 assay; type: functional, cell-based; in short: as §1
[10] = tested on: SU-DHL-6; assay: Antiproliferative activity against human SU-DHL6 cells after 7 days by CCK8 assay
[11] = tested on: Pfeiffer; assay: Antiproliferative activity against human Pfeiffer cells at 5 uM after 7 days by CCK-8 assay in presence of 5 uM EPZ005687; type: functional, cell-based
[12] = molecular target: Polycomb protein EED (Homo sapiens) (UniProt O75530); remark: listed apart in the source
[13] = molecular target: Polycomb protein EED (Homo sapiens) (UniProt O75530); remark: listed apart in the source
[14] = tested on: Polycomb protein EED (Homo sapiens), O75530 [F356Y]; conditions: 200 uM
Sequence of Polycomb protein EED (Homo sapiens), O75530 [F356Y] (O75530 whole entry F356Y): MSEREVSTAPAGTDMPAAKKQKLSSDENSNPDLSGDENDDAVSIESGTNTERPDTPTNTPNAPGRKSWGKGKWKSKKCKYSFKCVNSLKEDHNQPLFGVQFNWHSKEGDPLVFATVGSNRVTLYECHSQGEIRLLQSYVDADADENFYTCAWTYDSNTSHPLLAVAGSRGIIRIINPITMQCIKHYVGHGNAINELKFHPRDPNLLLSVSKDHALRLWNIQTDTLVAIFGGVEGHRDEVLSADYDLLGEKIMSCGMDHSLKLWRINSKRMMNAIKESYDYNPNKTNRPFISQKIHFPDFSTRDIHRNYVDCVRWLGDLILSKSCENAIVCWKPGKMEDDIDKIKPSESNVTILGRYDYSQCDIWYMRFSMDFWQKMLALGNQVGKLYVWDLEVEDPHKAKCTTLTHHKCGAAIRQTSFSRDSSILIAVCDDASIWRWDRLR

[15] = tested on: Toledo; assay: Antiproliferative activity against human Toledo cells at 5 uM after 72 hrs by flow cytometry in presence of 5 uM EPZ005687
[16] = molecular target: Polycomb protein EED (Homo sapiens) (UniProt O75530); remark: listed apart in the source
[17] = molecular target: Polycomb protein EED (Homo sapiens) (UniProt O75530); remark: listed apart in the source
[18] = tested on: DB; assay: Reduction in EED protein expression in human DB cells after 72 hrs by Western blot analysis; type: functional, cell-based; in short: as §2
[19] = Reduction in SUZ12 protein expression in human Toledo cells after 72 hrs by Western blot analysis; type: functional, cell-based; in short: as §2
[20] = tested on: DB; assay: Antiproliferative activity against human DB cells after 72 h by flow cytometry in presence of EPZ005687
[21] = tested on: Polycomb protein EED (Homo sapiens), O75530 [L315D]; conditions: 200 uM
Sequence of Polycomb protein EED (Homo sapiens), O75530 [L315D] (O75530 whole entry L315D): as the sequence (O75530 whole entry F356Y) above, with L315D, Y356F counted along it

[22] = tested on: Polycomb protein EED (Homo sapiens), O75530 [L246E]; conditions: 200 uM
Sequence of Polycomb protein EED (Homo sapiens), O75530 [L246E] (O75530 whole entry L246E): as the sequence (O75530 whole entry F356Y) above, with L246E, Y356F counted along it

[23] = tested on: Polycomb protein EED (Homo sapiens), O75530 [L123E]; conditions: 200 uM
Sequence of Polycomb protein EED (Homo sapiens), O75530 [L123E] (O75530 whole entry L123E): as the sequence (O75530 whole entry F356Y) above, with L123E, Y356F counted along it

[24] = tested on: DB; assay: Antiproliferative activity against human DB cells after 7 days by CCK-8 assay; type: functional, cell-based; in short: as §1
[25] = tested on: Polycomb protein EED (Homo sapiens), O75530 [V112E]; conditions: 200 uM
Sequence of Polycomb protein EED (Homo sapiens), O75530 [V112E] (O75530 whole entry V112E): as the sequence (O75530 whole entry F356Y) above, with V112E, Y356F counted along it

[26] = tested on: Pfeiffer; assay: Antiproliferative activity against human Pfeiffer cells after 7 days by CCK-8 assay; type: functional, cell-based; in short: as §1
[27] = tested on: Polycomb protein EED (Homo sapiens), O75530 [L353A]; conditions: 200 uM
Sequence of Polycomb protein EED (Homo sapiens), O75530 [L353A] (O75530 whole entry L353A): as the sequence (O75530 whole entry F356Y) above, with L353A, Y356F counted along it

[28] = tested on: SU-DHL-6; assay: Antiproliferative activity against human SU-DHL6 cells at 5 uM after 7 days by CCK-8 assay in presence of 5 uM EPZ005687; type: functional, cell-based
[29] = Reduction in EZH2 protein expression in human Toledo cells after 72 hrs by Western blot analysis; type: functional, cell-based; in short: as §2
[30] = tested on: SUD4; assay: Antiproliferative activity against human SU-DHL4 cells at 5 uM after 7 days by CCK-8 assay in presence of 5 uM EPZ005687; type: functional, cell-based
[31] = tested on: Toledo; assay: Antiproliferative activity against human Toledo cells after 7 days by CCK-8 assay; type: functional, cell-based; in short: as §1
[32] = tested on: Toledo; assay: Antiproliferative activity against human Toledo cells by flow cytometry
[33] = tested on: DB; assay: Reduction in SUZ12 protein expression in human DB cells after 72 hrs by Western blot analysis; type: functional, cell-based; in short: as §2
[34] = Reduction in SUZ12 protein expression in human Toledo cells at 2 to 8 uM after 72 hrs by Western blot analysis; type: functional, cell-based; in short: as §2
[35] = tested on: DB; assay: Reduction in SUZ12 protein expression in human DB cells at 7.5 to 30 uM after 72 hrs by Western blot analysis; type: functional, cell-based; in short: as §2
[36] = Reduction in EED protein expression in human Toledo cells at 2 to 8 uM after 72 hrs by Western blot analysis; type: functional, cell-based; in short: as §2
[37] = Reduction in EZH2 protein expression in human Toledo cells at 2 to 8 uM after 72 hrs by Western blot analysis; type: functional, cell-based; in short: as §2
[38] = tested on: DB; assay: Reduction in EED protein expression in human DB cells at 7.5 to 30 uM after 72 hrs by Western blot analysis; type: functional, cell-based; in short: as §2
[39] = tested on: DB; assay: Reduction in EZH2 protein expression in human DB cells at 7.5 to 30 uM after 72 hrs by Western blot analysis; type: functional, cell-based; in short: as §2
[40] = tested on: DB; assay: Reduction in EED protein expression in human DB cells at 10 uM after 72 hrs by Western blot analysis; type: functional, cell-based; in short: as §2
[41] = Reduction in SUZ12 protein expression in human Toledo cells at 10 uM after 72 hrs by Western blot analysis; type: functional, cell-based; in short: as §2
[42] = tested on: DB; assay: Reduction in EZH2 protein expression in human DB cells at 10 uM after 72 hrs by Western blot analysis; type: functional, cell-based; in short: as §2
[43] = Reduction in EED protein expression in human Toledo cells at 10 uM after 72 hrs by Western blot analysis; type: functional, cell-based; in short: as §2
[44] = tested on: DB; assay: Reduction in SUZ12 protein expression in human DB cells at 10 uM after 72 hrs by Western blot analysis; type: functional, cell-based; in short: as §2
[45] = Reduction in EZH2 protein expression in human Toledo cells at 10 uM after 72 hrs by Western blot analysis; type: functional, cell-based; in short: as §2

Compound: COc1ccc(CCN2CCC(Nc3nc4ccccc4n3Cc3ccc(F)cc3)CC2)cc1
- Activity [1]: Active
- Activity [2]: Active
- ΔTm [3]: 2 °C
- Activity [4]: Active
- Activity [5]: inactive
- Activity [6]: Active
- Activity [7]: Active
- Activity [8]: Active
- Activity [9]: Active
- Activity [10]: Active
- Activity [11]: Active
- ΔTm [12]: 1.64 °C
- ΔTm [13]: 3.44 °C
- Tm [14]: 38.2 °C
- Activity [15]: Active
- ΔTm [16]: 4.08 °C
- ΔTm [17]: 4.29 °C
- Activity [18]: Active
- Activity [19]: Active
- Activity [20]: Active
- Tm [21]: 38.1 °C
- Tm [22]: 38.1 °C
- Tm [23]: 38.2 °C
- Activity [24]: Active
- Tm [25]: 38.2 °C
- Activity [26]: Active
- Tm [27]: 38.2 °C
- Activity [28]: Active
- Activity [29]: Active
- Activity [30]: Active
- Activity [31]: Active
- Activity [32]: Active
- Activity [33]: Active

Compound: COc1cccc2c1C(=O)c1c(O)c3c(c(O)c1C2=O)C[C@@](O)(C(=O)CO)C[C@@H]3O[C@H]1C[C@H](N)[C@H](O)[C@H](C)O1
- Activity [34]: inactive
- Activity [35]: inactive
- Activity [36]: inactive
- Activity [37]: inactive
- Activity [38]: inactive
- Activity [39]: inactive

Compound: Cc1cc(C)c(CNC(=O)c2cc(-c3ccc(CN4CCOCC4)cc3)cc3c2cnn3C2CCCC2)c(=O)[nH]1
- Activity [40]: inactive
- Activity [41]: inactive
- Activity [42]: inactive
- Activity [43]: inactive
- Activity [44]: inactive
- Activity [45]: inactive
